Screens as filed in PubChem BioAssay.
KDM4C inh – blocks human GASC-1 (KDM4C) demethylase activity. Q9H3R0. GST-KDM4C 2-372, H3K9me3 peptide, LANCE TR-FRET. inhibition, % at 12.5 µM. 96,000 compounds, 0.15% hits;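 active = mean replicate inhibition above about 25%, with at least 55% of replicates also reaching it, limit read from the data, passing the limit was not always enough; inconclusive = only one of those two conditions met; inactive = neither condition met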
Target sequence (Q9H3R0 2-372 limits assumed): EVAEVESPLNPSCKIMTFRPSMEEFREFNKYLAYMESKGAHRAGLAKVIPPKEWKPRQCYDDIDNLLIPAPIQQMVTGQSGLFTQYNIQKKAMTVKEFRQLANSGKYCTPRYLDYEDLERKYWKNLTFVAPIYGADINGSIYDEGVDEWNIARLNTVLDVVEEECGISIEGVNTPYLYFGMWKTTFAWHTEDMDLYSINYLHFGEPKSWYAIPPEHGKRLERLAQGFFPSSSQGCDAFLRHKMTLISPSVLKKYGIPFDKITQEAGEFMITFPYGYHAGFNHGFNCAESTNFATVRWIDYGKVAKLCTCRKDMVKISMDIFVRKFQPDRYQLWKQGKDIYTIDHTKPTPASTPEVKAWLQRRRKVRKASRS
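material = GST-tagged GASC-1 (JMJD2C) catalytic fragment, aa 2-372 | amount = enzyme final amount 10 nM | medium = HEPES buffer, pH 7.5, plus ascorbate | also added = H3K9me3 peptide substrate, Fe(II), 2-oxoglutarate | dosing = single dose | times = 30 min demethylation and 1 h detection at room temperature | detection = LANCE TR-FRET | read-out basis = Fall in 671/618 emission ratio as inhibition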
T cruzi growth-1 – blocks T. cruzi growth in NIH3T3 culture. T. cruzi beta-gal in NIH3T3, GalScreen luminescence, 90 h. inhibition, % at 8.34 µM. 77,000 compounds, 5.9% hits;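 active = mean inhibition above about 93%, with at least 55% of replicates each passing it, limit read from the data, passing the limit was not always enough; inconclusive = only one of those two conditions holds; inactive = neither condition holds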
IDH1 R132H inh – blocks human IDH1 R132H reductase activity; inhibition, % at 10 µM; 70,000 compounds, 0.18% hits; diaphorase/resazurin fluorescence, 60 min; AID 624101; in the data active = inhibition above about 34%; inconclusive = no clear call, values can overlap the other calls; inactive = below about 11%;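 also: 0% = DMSO and 100% = no enzyme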
Target sequence (O75874 whole entry R132H): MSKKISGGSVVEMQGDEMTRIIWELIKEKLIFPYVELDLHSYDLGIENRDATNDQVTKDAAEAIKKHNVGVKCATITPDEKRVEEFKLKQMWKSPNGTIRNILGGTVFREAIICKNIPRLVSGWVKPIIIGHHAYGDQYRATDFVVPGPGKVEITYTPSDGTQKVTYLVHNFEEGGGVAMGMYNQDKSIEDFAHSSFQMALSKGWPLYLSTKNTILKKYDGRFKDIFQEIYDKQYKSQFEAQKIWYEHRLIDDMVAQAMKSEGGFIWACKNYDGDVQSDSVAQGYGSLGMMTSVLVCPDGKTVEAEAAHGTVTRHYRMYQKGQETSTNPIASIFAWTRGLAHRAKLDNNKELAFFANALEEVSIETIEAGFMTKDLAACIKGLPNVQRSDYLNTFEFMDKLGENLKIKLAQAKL
Pf Dd2 inh – blocks growth of Plasmodium falciparum Dd2 parasites | P. falciparum Dd2 growth, SYBR Green, 72 h; hits give low values | 94,000 compounds, 2.3% hits | activity change, % at 10 µM; in the data active = activity change below about -80%; inconclusive = no clear call, values can overlap the other calls
T cruzi growth-2 – inhibitors of T. cruzi proliferation. shares compounds with T cruzi growth-1. T. cruzi beta-gal in NIH3T3, GalScreen luminescence, 90 h. inhibition, % at 8.35 µM. 5,600 compounds, 72% hits. AID 651739;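 active = mean replicate inhibition above about 95% and at least 55% of replicates individually reaching it, limit read from the data; inconclusive = only one of the two criteria is met; inactive = neither criterion is met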
T cruzi growth-3 – Trypanosoma cruzi proliferation inhibition; shares compounds with T cruzi growth-1; T. cruzi beta-gal in NIH3T3, GalScreen luminescence, 90 h; inhibition, % at 2.09 µM; 5,600 compounds, 21% hits; AID 651740;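 active = mean inhibition above about 95%, with at least 55% of replicates also reaching it, limit read from the data; inconclusive = meets just one of the two conditions; inactive = meets neither condition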;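 also: plate controls were neutral control median for no effect and positive control median for full effect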
NIH3T3 tox – kills mouse NIH/3T3 fibroblasts; shares compounds with T cruzi growth-1; NIH/3T3 viability, CellTiter-Glo ATP luminescence, 90 h; cytotoxicity (signal decrease), % at 8.35 µM; 5,600 compounds, 14% hits;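 active = mean signal decrease across replicates above about 35% based on untreated-well scatter, with enough replicates individually passing, limit read from the data; inconclusive = no rule stated though some were filed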;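 also: 0% = median of neutral control wells and 100% = median of positive control wells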
NIH3T3 tox 2 – kills mouse NIH/3T3 fibroblasts | shares compounds with T cruzi growth-1 | inhibition, % at 24.9 µM | 5,600 compounds, 56% hits | AID 651744 | NIH/3T3 viability, CellTiter-Glo ATP luminescence, 90 h;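 active = mean loss of cell viability signal at or above a set limit, and enough replicates individually reaching it; inconclusive = meets only the mean limit or only the replicate share; inactive = meets neither condition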;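 also: 0% = median of neutral control wells and 100% = median of positive control wells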
Starred values were filed as active, the others as inactive; ? = inconclusive; nt = not tested or not shown. A selection: hits, their analogues and other compounds. The true share with any hit is near 5.9%.

SMILES	KDM4C inh	T cruzi growth-1	IDH1 R132H inh	Pf Dd2 inh	T cruzi growth-2	T cruzi growth-3	NIH3T3 tox	NIH3T3 tox 2
COc1ccc(-c2ccc([C@@H]3[C@@H](CO)N(C(=O)c4cccc(F)c4)[C@H]3C#N)cc2)cc1	-0.3	?	nt	-28.9	88.4	41.3	0.7	6.8
C[C@H]1CN([C@@H](C)CO)C(=O)c2cccc(NC(=O)Nc3cccc4ccccc34)c2O[C@H]1CN(C)CC1CC1	0.3	nt	-0.7	-0.9	nt	nt	nt	nt
COc1ccc(S(=O)(=O)N(C)C[C@@H]2OCCCC[C@H](C)Oc3ccc(NS(C)(=O)=O)cc3C(=O)N([C@H](C)CO)C[C@@H]2C)cc1	0.3	-40.5	-2.7	-19.3	nt	nt	nt	nt
C[C@H](CO)N1C[C@H](C)[C@H](CN(C)C(=O)Nc2ccc(F)cc2)Oc2cc(/C=C/c3ccccc3)ccc2S1(=O)=O	nt	122.4*	-0.9	-78.5	99.1*	105.1*	11.6	36.5*
Cc1cccc(-c2ccc([C@H]3[C@H](CO)N4CCCCN(Cc5ccncc5)C[C@@H]34)cc2)c1	2.8	?	nt	-19.4	101.4*	47.2	23.2	105.4*
COc1ccc(-c2ccc([C@@H]3[C@H](CO)N4CCCCN(C(=O)c5ccc6c(c5)OCO6)C[C@@H]34)cc2)cc1	-0.5	108.3*	nt	-31.8	?	58.0	21.3	104.2*
COc1ccc(CNC(=O)C[C@@H]2C=C[C@H](NS(=O)(=O)c3cccc(OC)c3)[C@@H](CO)O2)cc1	-0.4	nt	-0.5	nt	nt	nt	nt	nt
CN1C(=O)c2cc(NC(=O)c3cccc(C(F)(F)F)c3)ccc2OC[C@@H]2O[C@H](CC(=O)NCCN3CCCC3)CC[C@@H]21	-1.8	98.0*	nt	0.0	99.3*	81.6	-6.0	6.6
CC(C)C#Cc1ccc([C@@H]2[C@@H](CO)N3CCCCN(CC4CC4)C[C@H]23)cc1	0.4	108.5*	nt	-58.5	107.7*	73.9	35.6*	89.5*
CCCC#Cc1ccc([C@@H]2[C@@H](C#N)N(C(=O)C3CCOCC3)[C@H]2CO)cc1	-1.1	63.1	nt	-23.3	nt	nt	nt	nt
C[C@H]1CCCCO[C@@H](CN(C)C(=O)Nc2ccc(C(F)(F)F)cc2)[C@@H](C)CN([C@@H](C)CO)C(=O)c2cc(NC(=O)CCC(F)(F)F)ccc2O1	-0.9	?	nt	-58.0	99.2*	110.3*	16.5	16.8
C[C@H](CO)N1C[C@H](C)[C@@H](CN(C)Cc2ccc(C(F)(F)F)cc2)Oc2ccc(NC(=O)Nc3cccc4ccccc34)cc2C1=O	-0.6	100.1*	nt	10.7	107.2*	59.9	23.5	11.6
C[C@H](C(=O)N(C)C[C@@H]1OCc2ccccc2-c2c(n(C)c3ccccc23)C(=O)N([C@@H](C)CO)C[C@H]1C)c1ccccc1	-0.8	nt	nt	-67.1	nt	nt	nt	nt
O=C1O[C@@H](c2ccccc2)[C@@H](c2ccccc2)N2[C@@H](c3ccc(O)cc3)[C@]3(C(=O)Nc4ccc(C#CCCO)cc43)[C@@H](C(=O)NC[C@H](O)c3ccccc3)[C@H]12	nt	nt	-0.2	nt	nt	nt	nt	nt
O=C(NC1CCCC1)N1CCCCN2[C@H](C1)[C@H](c1ccc(-c3cncnc3)cc1)[C@@H]2CO	-0.4	?	nt	9.2	107.1*	-12.6	-22.1	-4.5
COc1ccc(S(=O)(=O)Nc2ccc3c(c2)C(=O)N([C@@H](C)CO)C[C@H](C)[C@H](CN(C)C(=O)NC(C)C)O3)cc1	2.2	109.0*	1.0	3.5	-4.9	-15.9	1.2	-9.5
COc1cccc(-c2ccc([C@H]3[C@H](CO)N4CCCCN(Cc5cncnc5)C[C@@H]34)cc2)c1	-0.8	89.4	nt	15.2	nt	nt	nt	nt
COCc1cn(CC[C@H]2CC[C@@H](NC(=O)CCN3CCCCC3)[C@H](CO)O2)nn1	2.6	-54.9	0.2	17.2	nt	nt	nt	nt
COCC(=O)N1C[C@H](C)[C@H](OC)CN(C)C(=O)c2cc(NC(=O)c3cnccn3)ccc2OC[C@@H]1C	-0.4	42.2	-0.3	-24.5	nt	nt	nt	nt
CC(C)NC(=O)N(C)C[C@@H]1Oc2cc(C#Cc3ccc(F)cc3)ccc2S(=O)(=O)N([C@@H](C)CO)C[C@@H]1C	1.1	114.1*	0.3	-45.2	106.9*	66.2	21.0	?
C/C=C/c1ccc([C@@H]2[C@@H](CO)N3CCCCN(S(=O)(=O)c4cccc(C)c4)C[C@@H]23)cc1	0.1	108.2*	nt	-37.2	100.1*	81.5	-5.8	73.3*
COc1ccc(-c2ccc([C@H]3[C@@H](C#N)N(C(=O)c4cccc(F)c4)[C@H]3CO)cc2)cc1	-1.9	93.5	nt	-15.9	nt	nt	nt	nt
COCC(=O)Nc1ccc2c(c1)[C@H]1C[C@@H](CC(=O)NCc3ccc(-c4ccccc4)cc3)O[C@H](CO)[C@H]1O2	-1.8	101.6*	0.4	-41.9	11.7	-5.4	8.2	16.7
Cc1noc(C)c1S(=O)(=O)Nc1ccc2c(c1)C(=O)N([C@@H](C)CO)C[C@H](C)[C@H](CN(C)C(=O)Nc1ccc(C(F)(F)F)cc1)OCCCC[C@H](C)O2	-0.2	66.3	1.9	-45.7	nt	nt	nt	nt
C[C@@H]1CN([C@@H](C)CO)C(=O)Cc2cc(NS(=O)(=O)c3ccccc3)ccc2O[C@H]1CN(C)Cc1ccc(C(=O)Nc2ccccc2N)cc1	-0.3	11.7	0.0	-72.4	nt	nt	nt	nt
SMILES	KDM4C inh	T cruzi growth-1	IDH1 R132H inh	Pf Dd2 inh	T cruzi growth-2	T cruzi growth-3	NIH3T3 tox	NIH3T3 tox 2
C[C@H](CO)N1C[C@H](C)[C@H](CN(C)Cc2ccccc2)Oc2ccc(NC(=O)CCCCCC(=O)Nc3ccccc3N)cc2CC1=O	-0.9	45.2	0.1	-50.1	nt	nt	nt	nt
Cc1ccc(S(=O)(=O)Nc2ccc3c(c2)C(=O)N([C@H](C)CO)C[C@@H](C)[C@@H](CN(C)S(=O)(=O)c2ccccc2)OCCCC[C@@H](C)O3)cc1	11.6	nt	-0.1	-63.7	nt	nt	nt	nt
C[C@@H]1CN([C@@H](C)CO)S(=O)(=O)c2ccc(C#Cc3ccccc3)cc2O[C@@H]1CN(C)S(=O)(=O)c1ccccc1F	-0.8	123.4*	1.6	-60.3	104.9*	109.4*	33.8	47.0*
C[C@@H]1CN([C@H](C)CO)C(=O)c2cc(NC(=O)Nc3ccc(C(F)(F)F)cc3)ccc2O[C@@H]1CN(C)C	0.1	15.0	-0.2	7.8	nt	nt	nt	nt
CC(C)CC#Cc1ccc2c(c1)O[C@H](CN(C)C(=O)Cc1ccccc1)[C@@H](C)CN([C@H](C)CO)S2(=O)=O	4.0	125.5*	1.7	-73.4	98.1*	?	-6.2	104.7*
Cc1ccc(-c2ccc([C@@H]3[C@H]4CN(C(=O)c5ccc(F)cc5)CCCCN4[C@H]3CO)cc2)cc1	1.6	110.9*	nt	7.5	103.1*	65.9	31.9	84.6*
CC(C)C#Cc1ccc([C@@H]2[C@@H](CO)N3CCCCN(C(=O)Nc4ccccc4)C[C@H]23)cc1	1.7	99.4*	nt	-29.4	99.6*	68.6	38.6*	104.7*
